For assay [1], the system named is Canis familiaris. Nature of the assay: Compound was tested for the renal vasodilatory activity in anesthetized dog. Format: functional, Canis lupus familiaris. On the set-up: unit not given here. The gist of the method: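 Dogs anesthetized and α-blocked with phenoxybenzamine, with saline infused iv during blockade. Four ascending bolus doses (3-10000 nmol) given into the renal artery in 0.2 mL isotonic saline, one test compound per dog. Maximal rise in renal blood flow was taken as % of each dog's response to 100 nmol dopamine. ED30 is the dose raising flow by 30%.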

Assay [2] concerns Canis familiaris. Nature of the assay: Effect of compound on the renal blood flow (RBF) in alpha-blocked anesthetized dogs at a dose of 100 nmol after SCH 23390. Type of assay: functional, Canis lupus familiaris, Kidney. The gist of the method:
(§1)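 Phenoxybenzamine α-blocked anesthetized dogs, N=4-5/group (dopamine N=18). Doses given as renal-artery boluses; Δ renal blood flow in mL/min, mean ± SEM. SCH 23390 infused at 0.5 µg/kg/min iv, with doses repeated 5 min after infusion onset. After ≥1.5 h recovery, propranolol was given at 0.5 mg/kg ia over 15 min. The combined condition repeated SCH 23390 infusion with propranolol present.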

Assay [3] has as its system Canis familiaris. In words: Effect of compound on the renal blood flow (RBF) in alpha-blocked anesthetized dogs at a dose of 100 nmol after propranolol. Format: functional, Canis lupus familiaris, Kidney. The gist of the method:
as §1

Assay [4] relates to Canis familiaris. In words: Effect of compound on the renal blood flow (RBF) in alpha-blocked anesthetized dogs at a dose of 300 nmol after SCH 23390. Type of assay: functional, Canis lupus familiaris, Kidney. The gist of the method: as §1
The test system of assay [5] is Canis familiaris. In words: Effect of compound on the renal blood flow (RBF) in alpha-blocked anesthetized dogs at a dose of 300 nmol after propranolol. Type of assay: functional, Canis lupus familiaris, Kidney. The gist of the method:
as §1

The test system of assay [6] is Canis familiaris. Nature of the assay: Effect of compound on the renal blood flow (RBF) in alpha-blocked anesthetized dogs at a dose of 3000 nmol after propranolol. Format: functional, Canis lupus familiaris, Kidney. The gist of the method:
as §1

The test system of assay [7] is Canis familiaris. Nature of the assay: Effect of compound on the renal blood flow (RBF) in alpha-blocked anesthetized dogs at a dose of 3000 nmol after SCH 23390+propranolol. Format: functional, Canis lupus familiaris, Kidney. The gist of the method:
as §1

Assay [8] relates to Canis familiaris. In words: Effect of compound on the renal blood flow (RBF) in alpha-blocked anesthetized dogs at a dose of 10000 nmol after SCH 23390+propranolol. Type of assay: functional, Canis lupus familiaris, Kidney. The gist of the method:
as §1

Assay [9] has as its system Canis familiaris. In words: Effect of compound on the renal blood flow (RBF) in alpha-blocked anesthetized dogs at a dose of 10000 nmol after SCH 23390. Format: functional, Canis lupus familiaris, Kidney. The gist of the method:
as §1

In assay [10] the test system is Canis familiaris. In words: Effect of compound on the renal blood flow (RBF) in alpha-blocked anesthetized dogs at a dose of 10000 nmol after propranolol. Type of assay: functional, Canis lupus familiaris, Kidney. The gist of the method:
as §1

The subject of assay [11] is Canis familiaris. Nature of the assay: Effect of compound on the renal blood flow (RBF) in alpha-blocked anesthetized dogs at a dose of 3000 nmol after SCH 23390. Format: functional, Canis lupus familiaris, Kidney. The gist of the method:
as §1

The subject of assay [12] is Canis familiaris. Nature of the assay: Effect of compound on the renal blood flow (RBF) in alpha-blocked anesthetized dogs at a dose of 1000 nmol after propranolol. Format: functional, Canis lupus familiaris, Kidney. The gist of the method:
as §1

The subject of assay [13] is Canis familiaris. Nature of the assay: Effect of compound on the renal blood flow (RBF) in alpha-blocked anesthetized dogs at a dose of 1000 nmol after SCH 23390. Type of assay: functional, Canis lupus familiaris, Kidney. The gist of the method: as §1
The subject of assay [14] is Canis familiaris. In words: Effect of compound on the renal blood flow (RBF) in alpha-blocked anesthetized dogs at a dose of 1000 nmol after SCH 23390+propranolol. Type of assay: functional, Canis lupus familiaris, Kidney. The gist of the method: as §1
Assay [15] relates to Canis familiaris. Nature of the assay: Effect of compound on the renal blood flow (RBF) in alpha-blocked anesthetized dogs at a dose of 300 nmol after SCH 23390+propranolol. Type of assay: functional, Canis lupus familiaris, Kidney. The gist of the method:
as §1

The test system of assay [16] is Canis familiaris. Nature of the assay: Effect of compound on the renal blood flow (RBF) in alpha-blocked anesthetized dogs at a dose of 100 nmol after SCH 23390+propranolol. Type of assay: functional, Canis lupus familiaris, Kidney. The gist of the method:
as §1

SMILES strings stand for the structures.

`CNCCc1ccc(O)c(O)c1Cl.Cl` gave an ED30 in the assay on Canis familiaris [1] of 11.5. Also, the RBF in the assay with Canis familiaris [2] is 8 mL/min; in the assay with Canis familiaris [3] it was 34 mL/min; with Canis familiaris [4], 15 mL/min; in the assay with Canis familiaris [5] it was 49 mL/min.
In the case of `CCCNCCc1ccc(O)c(O)c1Cl.Cl`, in the assay with Canis familiaris [1], the ED30 amounted to 2166. The RBF in the assay with Canis familiaris [6] was 11 mL/min; with Canis familiaris [7], 2 mL/min; in the assay with Canis familiaris [8], 5 mL/min; in the assay with Canis familiaris [9], 17 mL/min; in the assay with Canis familiaris [10], 17 mL/min; in the assay with Canis familiaris [11], 11 mL/min.
Compound `CCNCCc1ccc(O)c(O)c1Cl.Cl` showed an ED30 in the assay on Canis familiaris [1] of 67.4. The RBF worked out at 40 mL/min with Canis familiaris [12]; 32 mL/min in the assay on Canis familiaris [13]; 2 mL/min with Canis familiaris [14]; 2 mL/min in the assay on Canis familiaris [15]; 22 mL/min in the assay with Canis familiaris [4]; 25 mL/min in the assay on Canis familiaris [5].
Regarding `NCCc1ccc(O)c(O)c1` [DOPAMINE], the results for the RBF in the assay with Canis familiaris [16], in the assay with Canis familiaris [2] and in the assay with Canis familiaris [3] were 14 mL/min, 15 mL/min and 69 mL/min, respectively.
In the assay with Canis familiaris [1], `Cl.NCCc1ccc(O)c(O)c1Cl` returned an ED30 of 13.5. The values for the RBF in the assay with Canis familiaris [2] and in the assay with Canis familiaris [3] were 4 mL/min and 43 mL/min, respectively.

The values above are taken from ChEMBL document CHEMBL1123534, “Synthesis and renal vasodilator activity of 2-chlorodopamine and N-substituted derivatives” (1986).
